Consider seven compounds from ChEMBL document CHEMBL4732039, “Introduction of a cyano group at the 2-position of an (R,S)-3-hydroxy-2-(phosphonomethoxy)propyl (HPMP) derivative of thymine elicits selective anti-HBV activity” (RSC Med Chem, 2021).

For data set [1], the system named is Human betaherpesvirus 5. Nature of the data set: Antiviral activity against HCMV AD169 infected in human embryonic lung cells. The class given is functional, cell-based. The conditions noted are these: Human betaherpesvirus 5, AD169, Lung.
The test system of data set [2] is Hepatitis B virus. Description: Antiviral activity against HBV infected in human HepG2.2.2.15 cells assessed as inhibition of viral replication preincubated for 3 days followed by media replenishment with fresh drug and further incubated for 3 days by qPCR analysis. The conditions noted are these: for EC50: HepG2 2.2.15; for EC90: HepG2 2.2.15, 144 h, time 6 day. The class given is functional, organism-based. In a few lines:
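HepG2 2.2.15 human hepatoblastoma cells, carrying two copies of wild-type HBV (strain ayw) genome and constitutively producing virus. Extracellular HBV DNA copy number from released virions quantified by real-time TaqMan qPCR. […] Lamivudine (3TC) was the positive control.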
(In qPCR the cycle at which signal appears reflects the starting amount.)

Data set [3] is described as follows: Selectivity index, ratio of CC50 of human HepG2.2.2.15 cells to EC50 of antiviral activity against HBV infected in human HepG2.2.2.15 cells. It is filed as toxicity, cell-based. The conditions noted are these: read-out: Ratio CC50/EC50.
The test system of data set [4] is Human betaherpesvirus 5. Nature of the data set: Antiviral activity against HCMV AD169 infected in human HFF cells assessed as reduction in virus-induced cytopathic effect incubated for 14 days by cell-titer glo assay. It is filed as functional, cell-based. The settings on record: Human betaherpesvirus 5, AD169, HFF, 336 h; for EC90: time 14 day. A general note: Protection from cytopathic effect is a common read-out in antiviral testing.

Data set [5] deals with Human immunodeficiency virus 2. Description: Antiviral activity against HIV-2 ROD infected in human MT4 cells assessed as reduction in virus-induced cytopathic effect measured after 5 days by MTT assay. It is filed as functional, organism-based. In a few lines:
(§1)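 MT-4 cells infected with wild-type HIV-1 IIIB or HIV-2 ROD. Protection read out by MTT assay. Cytotoxicity was assessed in parallel in uninfected MT-4 cells.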

Data set [6] concerns Human alphaherpesvirus 3. Nature of the data set: Antiviral activity against VZV infected in human HFF cells assessed as reduction in virus-induced cytopathic effect incubated for 14 days by cell-titer glo assay. The class given is functional, organism-based. The settings on record: Human alphaherpesvirus 3, HFF, 336 h; for EC90: time 14 day.
Data set [7] in a line: Cytotoxicity against human HepG2.2.2.15 cells assessed as reduction in cell viability incubated for 6 days by cell titer glo assay. It is filed as cell-based. The conditions noted are these: time 6 day. Background: ATP-based viability assays read luminescence as a measure of living cells.
Data set [8] is described as follows: Selectivity index, ratio of CC50 of human HFF cells to EC50 of antiviral activity against VZV. The conditions noted are these: read-out: Ratio CC50/EC50. The class given is toxicity.
In data set [9] the test system is Human immunodeficiency virus 1. Nature of the data set: Antiviral activity against HIV-1 3B infected in human MT4 cells assessed as reduction in virus-induced cytopathic effect measured after 5 days by MTT assay. The class given is functional, organism-based. The procedure, abridged:
as §1

Data set [10] in a line: Selectivity index, ratio of CC50 for human HFF cells to EC50 for antiviral activity against HCMV AD169.
Data set [11] is described as follows: Cytotoxicity against human HFF cells assessed as reduction in cell viability incubated for 14 days by cell titer glo assay. It is filed as cell-based. The conditions noted are these: time 14 day.

In general, EC50 refers to the concentration at which the effect is half-maximal. In turn, `Nc1ncnc2c1ncn2C[C@@H](CO)OCP(=O)(O)O` had an EC50 in [1] of 1 µM.

What is called EC90 is the concentration needed for an effect of 90%. As usually defined, the CC50 is the concentration that lowers cell viability or growth by half. For the compound `CCN(CC)CC.N#CC(CO)(Cn1ccc(N)nc1=O)OCP(=O)(O)O` (stereo not drawn), the EC50 was more than 100 µM in data set [2]; more than 150 µM in data set [4]; “Not Active” in data set [5] (mt4); more than 150 µM in data set [6]; “Not Active” in data set [9] (mt4). Besides, the EC90 in data set [2] was more than 100 µM; in data set [4] it was more than 150 µM; in data set [6] it was more than 150 µM. Further, the selectivity ratio in data set [3] and in data set [8] was 1 throughout. Moreover, the 50% cytotoxic concentration (CC50) at 144 h in data set [7] was more than 100 µM. Besides, in [10], the “Ratio CC50/EC50” value turned out to be 1. Moreover, the half-maximal cytotoxic concentration (CC50) at 336 h in [11] was more than 150 µM.

On to `CCN(CC)CC.N#CC(CO)(Cn1cnc2c(N)ncnc21)OCP(=O)(O)O` (stereo not drawn), for which the EC50 in [2] was 3.6 µM; in data set [4], 1.1 µM; in data set [5] (mt4) it was “Not Active”; in data set [6], 106 µM; in data set [9] (mt4), “Not Active”. The EC90 in data set [2] is 9.9 µM; in data set [4], more than 150 µM; in [6] it was more than 150 µM. Further, in data set [7], the CC50 at 144 h is more than 100 µM. In addition, the selectivity ratio in data set [8] was 1. The “Ratio CC50/EC50” value in data set [10] is recorded as more than 137. In addition, the CC50 at 336 h in data set [11] is more than 150 µM.

`CCN(CC)CC.N#CC(CO)(Cn1cnc2c(=O)[nH]c(N)nc21)OCP(=O)(O)O` (stereo not drawn): the EC50 is more than 100 µM in data set [2]; 2 µM in [4]; 33.7 µM in data set [5] (Human immunodeficiency virus 2, ROD, MT4, 120 h, read-out: EC50); 2.08 µM in [6]; 51 µM in [9] (Human immunodeficiency virus 1, 3B, MT4, 120 h, read-out: EC50). For the same compound, the EC90 in data set [2] was more than 100 µM; in data set [4], more than 30 µM; in data set [6] it was more than 30 µM. In addition, the selectivity ratio stood at 1 in data set [3] and 47 in data set [8]. The CC50 at 144 h in [7] was more than 100 µM. In addition, in data set [10], the “Ratio CC50/EC50” value came to 50. In data set [11], the CC50 at 336 h was found to be 102 µM.

`CCN(CC)CC.Cc1cn(CC(C#N)(CO)OCP(=O)(O)O)c(=O)[nH]c1=O` (stereo not drawn): the EC50 in data set [2] is 0.33 µM; in data set [4] it was more than 150 µM; in [5] (mt4), “Not Active”; in data set [6], more than 150 µM; in data set [9] (mt4), “Not Active”. For the same compound, the EC90 in data set [2] was 0.79 µM; in data set [4], more than 150 µM; in [6], more than 150 µM. Also, the selectivity ratio was more than 302000 in data set [3] and 1 in data set [8]. Moreover, in data set [7], the CC50 at 144 h was more than 100 µM. In [10], the “Ratio CC50/EC50” value stood at 1. Further, in data set [11], the CC50 at 336 h was more than 150 µM.

Take `CCN(CC)CC.N#CC(CO)(Cn1ccc(=O)[nH]c1=O)OCP(=O)(O)O` (stereo not drawn): the EC50 was more than 100 µM in data set [2]; more than 150 µM in data set [4]; “Not Active” in [5] (mt4); more than 150 µM in [6]; “Not Active” in data set [9] (mt4). Also, the EC90 was more than 100 µM in data set [2], more than 150 µM in [4] and more than 150 µM in data set [6]. The selectivity ratio in data set [3] and in data set [8] was 1 throughout. In addition, the CC50 at 144 h in data set [7] was more than 100 µM. For the same compound, in data set [10], the “Ratio CC50/EC50” value is reported as 1. For the same compound, the CC50 at 336 h in [11] was more than 150 µM.

Consider `Nc1nc2c(ncn2COC(CO)CO)c(=O)[nH]1` [GANCICLOVIR], for which, in [4], the EC50 was 0.9 µM and the EC90 came out at 74.2 µM. In addition, the CC50 at 336 h in data set [11] was more than 150 µM.
